The values that follow come from ChEMBL document CHEMBL4715860 (J Med Chem, 2020).

What is called Kd is the concentration at which binding is half-saturated. Higher therefore signals weaker binding. As usually defined, the Ki is a measure of affinity in units of concentration, obtained from inhibition or displacement. Usually IC50 stands for the point on the concentration scale where inhibition reaches its midpoint.

The nature of data set [1]: Substrate activity at human P-glycoprotein stably expressed in MDCK cells at 1 uM measured after 5 to 20 mins by UPLC-MS/MS analysis. It is filed as ADME, cell-based. To be noted: time 5-20 min. The method in brief: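 CRISPR canine-MDR1-knockout MDCKII cells stably expressing human MDR1, with the knockout parent line as control. Cells grown 5 days on TransWell filters and preincubated in HBSS 30 min at 37 °C. Compound at 1 μM added apical or basolateral. Receiver sampled at 5, 10 and 20 min; UPLC-MS/MS.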

The target of data set [2] is Phosphatidylinositol 4,5-bisphosphate 3-kinase catalytic subunit alpha isoform (Homo sapiens, UniProt P42336). Briefly: Binding affinity to wild-type human partial length PIK3CA (R108 to N1068 residues) expressed in HEK293 cells measured after 1 hr by Kinomescan method. The class given is cell-based. The method in brief:
(§1)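 Compound given as an 11-point threefold series from 30 μM, in technical duplicate. Kd from a Hill fit with slope fixed at −1.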

Data set [3] addresses Phosphatidylinositol 4,5-bisphosphate 3-kinase catalytic subunit gamma isoform (Homo sapiens, UniProt P48736). Briefly: Binding affinity to wild-type human partial length PIK3CG (S144 to A1102 residues) expressed in HEK293 cells measured after 1 hr by Kinomescan method. It is filed as cell-based. The method in brief: as §1
Another data set addresses T1, CYP1A2 (Homo sapiens, UniProt P05177).
T1 sequence (P05177 whole entry): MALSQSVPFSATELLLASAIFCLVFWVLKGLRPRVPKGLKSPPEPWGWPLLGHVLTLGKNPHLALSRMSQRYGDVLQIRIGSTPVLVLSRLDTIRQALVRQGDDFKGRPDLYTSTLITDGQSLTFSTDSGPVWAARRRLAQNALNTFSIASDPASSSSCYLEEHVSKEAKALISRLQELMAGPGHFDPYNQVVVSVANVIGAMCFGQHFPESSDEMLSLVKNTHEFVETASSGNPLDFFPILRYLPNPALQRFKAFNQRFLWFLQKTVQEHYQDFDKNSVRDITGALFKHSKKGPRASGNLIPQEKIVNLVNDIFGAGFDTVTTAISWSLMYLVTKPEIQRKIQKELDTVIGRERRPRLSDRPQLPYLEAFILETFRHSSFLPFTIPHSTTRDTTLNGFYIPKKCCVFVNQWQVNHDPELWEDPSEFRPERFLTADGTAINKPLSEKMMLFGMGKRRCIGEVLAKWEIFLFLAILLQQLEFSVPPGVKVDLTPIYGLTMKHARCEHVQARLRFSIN
Briefly: Drug metabolism assessed as human recombinant CYP1A2 expressed in baculovirus infected insect cells-mediated metabolism by measuring parent compound remaining at 1 uM incubated for 60 mins in presence of NADPH regenerating system by UHPLC based LC-MS analysis. Conditions: read-out: Stabilty; call rule not given here. It is filed as ADME.

For data set [4], the target named is T2, Serine/threonine-protein kinase mTOR (Homo sapiens, UniProt P42345). Briefly: Binding affinity to wild-type human partial length MTOR (L1382 to W2549 residues) expressed in HEK293 cells measured after 1 hr by Kinomescan method. The class given is cell-based. The gist of the method: as §1
Data set [5] addresses PI3-kinase p110-alpha/p85-alpha (Homo sapiens, UniProt P42336). Briefly: Inhibition of alexa fluor 647-labeled kinase tracer 314 binding to recombinant human N-terminal His-tagged p110alpha/p85alpha expressed in baculovirus expression system measured after 60 mins by LanthaScreen TR-FRET assay relative to control.
The target of the next data set is T3, CYP1A1 (Homo sapiens, UniProt P04798).
T3 sequence (P04798 whole entry): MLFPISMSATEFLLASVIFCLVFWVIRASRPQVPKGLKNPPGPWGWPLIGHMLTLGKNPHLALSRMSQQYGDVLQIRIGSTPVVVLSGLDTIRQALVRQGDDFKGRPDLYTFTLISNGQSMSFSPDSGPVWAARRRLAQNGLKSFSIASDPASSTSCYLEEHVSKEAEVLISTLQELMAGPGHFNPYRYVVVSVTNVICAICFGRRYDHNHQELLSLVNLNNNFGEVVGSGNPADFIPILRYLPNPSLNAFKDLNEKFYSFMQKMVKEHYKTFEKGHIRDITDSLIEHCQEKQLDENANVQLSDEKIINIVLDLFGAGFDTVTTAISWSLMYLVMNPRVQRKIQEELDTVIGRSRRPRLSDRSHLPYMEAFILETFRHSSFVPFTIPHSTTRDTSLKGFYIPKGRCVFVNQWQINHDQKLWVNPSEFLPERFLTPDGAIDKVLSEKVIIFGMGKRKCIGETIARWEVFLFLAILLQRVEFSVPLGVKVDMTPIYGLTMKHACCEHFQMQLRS
Description: Drug metabolism assessed as human recombinant CYP1A1 expressed in baculovirus infected insect cells-mediated metabolism by measuring parent compound remaining at 1 uM incubated for 60 mins in presence of NADPH regenerating system by UHPLC based LC-MS analysis. It is filed as ADME. Conditions: read-out: Stabilty.

Data set [6] has as its target Phosphatidylinositol 4-kinase beta (Homo sapiens, UniProt Q9UBF8). Description: Binding affinity to wild-type human full length PIK4CB (M1 to M828 residues) expressed in HEK293 cells measured after 1 hr by Kinomescan method. It is filed as cell-based. The method in brief:
as §1

Data set [7] addresses T2, Serine/threonine-protein kinase mTOR. Briefly: Inhibition of alexa fluor 647-labeled kinase tracer 314 binding to recombinant human N-terminal GST-tagged mTOR (1360 to 2549 residues) expressed in baculovirus expression system measured after 60 mins by TR-FRET based LanthaScreen Eu kinase binding assay. On the technique in general: Time-resolved FRET reads energy transfer from a long-lived donor to a nearby acceptor.

In data set [8] the target is Phosphatidylinositol 4,5-bisphosphate 3-kinase catalytic subunit beta isoform (Homo sapiens, UniProt P42338). Description: Binding affinity to wild-type human partial length PIK3CB (P118 to S1070 residues) expressed in HEK293 cells measured after 1 hr by Kinomescan method. It is filed as cell-based. The method in brief:
as §1

Data set [9] is described as follows: Inhibition of mTOR2 in human A2058 cells assessed as reduction in PKB/Akt phosphorylation at Ser473 incubated for 1 hr by Western blot analysis. The class given is cell-based. To be noted: A2058, 1 h. The method in brief:
(§2)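 A2058 cells grown 24 h at 37 °C, then exposed to inhibitor or DMSO for 1 h. Cells were PFA-fixed and stained for pPKB Ser473 or pS6 Ser235/236 by in-cell western with IR-dye secondary antibodies. Signal normalized to tubulin and to DMSO. IC50 from a 7-point (triplicate) or 11-point (duplicate) 1:2 series.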
In general terms: In western blotting, separated proteins are transferred to a membrane and probed.

Data set [10] is described as follows: Inhibition of mTORC1 in human A2058 cells assessed as reduction in RPS6 phosphorylation at S235/236 residue incubated for 1 hrs by Western blot analysis. Conditions: A2058, 1 h. The class given is cell-based. The gist of the method:
as §2

Phosphatidylinositol 4,5-bisphosphate 3-kinase catalytic subunit beta isoform, sequence (P42338 whole entry, the tested form may be a part, canonical isoform): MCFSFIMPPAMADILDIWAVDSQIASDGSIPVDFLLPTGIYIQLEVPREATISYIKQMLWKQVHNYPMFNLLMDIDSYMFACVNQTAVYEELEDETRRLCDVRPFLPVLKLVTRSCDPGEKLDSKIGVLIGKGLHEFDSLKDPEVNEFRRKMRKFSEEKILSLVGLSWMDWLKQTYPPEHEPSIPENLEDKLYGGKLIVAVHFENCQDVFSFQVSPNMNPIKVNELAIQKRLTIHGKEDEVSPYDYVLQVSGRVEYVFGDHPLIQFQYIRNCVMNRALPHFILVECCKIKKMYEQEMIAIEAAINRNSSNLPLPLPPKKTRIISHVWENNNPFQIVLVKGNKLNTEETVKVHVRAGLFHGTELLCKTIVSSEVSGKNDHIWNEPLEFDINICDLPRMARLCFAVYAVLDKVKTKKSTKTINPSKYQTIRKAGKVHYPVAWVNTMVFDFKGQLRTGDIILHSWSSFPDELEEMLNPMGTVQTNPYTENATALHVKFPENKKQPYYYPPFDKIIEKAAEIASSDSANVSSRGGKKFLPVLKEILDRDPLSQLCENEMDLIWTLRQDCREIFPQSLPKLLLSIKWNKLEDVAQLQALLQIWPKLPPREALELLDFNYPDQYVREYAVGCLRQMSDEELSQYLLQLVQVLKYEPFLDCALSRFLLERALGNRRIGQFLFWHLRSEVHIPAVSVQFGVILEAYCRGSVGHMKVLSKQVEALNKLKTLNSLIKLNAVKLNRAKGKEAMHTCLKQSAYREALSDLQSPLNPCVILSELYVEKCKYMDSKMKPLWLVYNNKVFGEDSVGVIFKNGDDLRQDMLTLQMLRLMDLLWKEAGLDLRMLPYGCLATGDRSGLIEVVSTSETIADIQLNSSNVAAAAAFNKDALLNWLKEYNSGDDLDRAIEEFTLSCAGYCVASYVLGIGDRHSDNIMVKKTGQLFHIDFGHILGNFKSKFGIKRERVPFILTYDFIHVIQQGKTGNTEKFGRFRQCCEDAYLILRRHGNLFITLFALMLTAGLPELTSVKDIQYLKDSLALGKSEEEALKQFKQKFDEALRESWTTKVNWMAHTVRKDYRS
PI3-kinase p110-alpha/p85-alpha, sequence (P27986 whole entry): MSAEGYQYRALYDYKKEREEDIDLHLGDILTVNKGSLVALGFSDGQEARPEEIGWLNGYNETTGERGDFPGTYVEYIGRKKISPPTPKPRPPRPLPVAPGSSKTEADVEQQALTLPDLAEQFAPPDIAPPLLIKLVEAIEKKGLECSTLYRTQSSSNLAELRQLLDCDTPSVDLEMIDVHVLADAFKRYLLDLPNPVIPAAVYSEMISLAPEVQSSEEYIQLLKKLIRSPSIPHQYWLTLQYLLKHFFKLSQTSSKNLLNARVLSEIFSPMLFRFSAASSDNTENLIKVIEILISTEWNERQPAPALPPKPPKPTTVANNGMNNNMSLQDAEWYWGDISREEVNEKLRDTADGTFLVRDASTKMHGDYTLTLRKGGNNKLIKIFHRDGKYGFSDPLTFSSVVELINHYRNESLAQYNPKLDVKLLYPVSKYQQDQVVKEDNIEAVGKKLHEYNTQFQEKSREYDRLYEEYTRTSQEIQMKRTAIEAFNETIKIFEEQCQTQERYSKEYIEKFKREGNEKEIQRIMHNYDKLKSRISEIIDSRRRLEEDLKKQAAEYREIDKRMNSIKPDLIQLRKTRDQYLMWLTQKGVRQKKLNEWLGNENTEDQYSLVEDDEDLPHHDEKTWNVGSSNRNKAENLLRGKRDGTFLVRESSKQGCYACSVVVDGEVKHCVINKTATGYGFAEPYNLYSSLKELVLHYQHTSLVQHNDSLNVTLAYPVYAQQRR
PI3-kinase p110-alpha/p85-alpha, sequence (P42336 whole entry): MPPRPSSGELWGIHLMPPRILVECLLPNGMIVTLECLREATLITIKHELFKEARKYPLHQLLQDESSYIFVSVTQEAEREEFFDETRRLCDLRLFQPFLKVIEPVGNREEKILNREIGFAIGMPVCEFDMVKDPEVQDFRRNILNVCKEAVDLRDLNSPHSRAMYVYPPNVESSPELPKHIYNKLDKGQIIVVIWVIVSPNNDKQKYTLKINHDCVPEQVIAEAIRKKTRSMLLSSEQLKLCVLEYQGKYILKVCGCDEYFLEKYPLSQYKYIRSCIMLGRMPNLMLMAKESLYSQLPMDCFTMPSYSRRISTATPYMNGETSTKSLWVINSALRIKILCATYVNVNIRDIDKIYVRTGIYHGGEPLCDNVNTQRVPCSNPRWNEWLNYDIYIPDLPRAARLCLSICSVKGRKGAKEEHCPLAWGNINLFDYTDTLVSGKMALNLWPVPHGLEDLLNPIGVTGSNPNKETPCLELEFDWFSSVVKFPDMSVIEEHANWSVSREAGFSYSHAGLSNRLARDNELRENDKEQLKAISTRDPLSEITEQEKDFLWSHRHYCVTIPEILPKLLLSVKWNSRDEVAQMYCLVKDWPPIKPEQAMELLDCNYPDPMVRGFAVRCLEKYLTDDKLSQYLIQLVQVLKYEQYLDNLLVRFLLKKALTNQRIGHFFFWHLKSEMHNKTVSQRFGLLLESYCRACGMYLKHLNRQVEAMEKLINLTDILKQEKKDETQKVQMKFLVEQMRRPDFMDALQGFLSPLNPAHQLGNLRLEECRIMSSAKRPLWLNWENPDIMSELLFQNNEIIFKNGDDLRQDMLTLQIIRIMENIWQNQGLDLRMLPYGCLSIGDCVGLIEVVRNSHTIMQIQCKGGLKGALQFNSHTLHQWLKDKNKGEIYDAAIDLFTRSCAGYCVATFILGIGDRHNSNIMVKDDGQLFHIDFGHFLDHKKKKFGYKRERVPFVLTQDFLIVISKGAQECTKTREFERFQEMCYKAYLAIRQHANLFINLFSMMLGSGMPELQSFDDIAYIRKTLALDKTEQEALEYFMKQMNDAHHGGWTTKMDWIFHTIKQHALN
Phosphatidylinositol 4,5-bisphosphate 3-kinase catalytic subunit alpha isoform, sequence (P42336 whole entry, the tested form may be a part, canonical isoform): as the sequence (P42336 whole entry) above
Phosphatidylinositol 4,5-bisphosphate 3-kinase catalytic subunit gamma isoform, sequence (P48736 whole entry, the tested form may be a part, canonical isoform): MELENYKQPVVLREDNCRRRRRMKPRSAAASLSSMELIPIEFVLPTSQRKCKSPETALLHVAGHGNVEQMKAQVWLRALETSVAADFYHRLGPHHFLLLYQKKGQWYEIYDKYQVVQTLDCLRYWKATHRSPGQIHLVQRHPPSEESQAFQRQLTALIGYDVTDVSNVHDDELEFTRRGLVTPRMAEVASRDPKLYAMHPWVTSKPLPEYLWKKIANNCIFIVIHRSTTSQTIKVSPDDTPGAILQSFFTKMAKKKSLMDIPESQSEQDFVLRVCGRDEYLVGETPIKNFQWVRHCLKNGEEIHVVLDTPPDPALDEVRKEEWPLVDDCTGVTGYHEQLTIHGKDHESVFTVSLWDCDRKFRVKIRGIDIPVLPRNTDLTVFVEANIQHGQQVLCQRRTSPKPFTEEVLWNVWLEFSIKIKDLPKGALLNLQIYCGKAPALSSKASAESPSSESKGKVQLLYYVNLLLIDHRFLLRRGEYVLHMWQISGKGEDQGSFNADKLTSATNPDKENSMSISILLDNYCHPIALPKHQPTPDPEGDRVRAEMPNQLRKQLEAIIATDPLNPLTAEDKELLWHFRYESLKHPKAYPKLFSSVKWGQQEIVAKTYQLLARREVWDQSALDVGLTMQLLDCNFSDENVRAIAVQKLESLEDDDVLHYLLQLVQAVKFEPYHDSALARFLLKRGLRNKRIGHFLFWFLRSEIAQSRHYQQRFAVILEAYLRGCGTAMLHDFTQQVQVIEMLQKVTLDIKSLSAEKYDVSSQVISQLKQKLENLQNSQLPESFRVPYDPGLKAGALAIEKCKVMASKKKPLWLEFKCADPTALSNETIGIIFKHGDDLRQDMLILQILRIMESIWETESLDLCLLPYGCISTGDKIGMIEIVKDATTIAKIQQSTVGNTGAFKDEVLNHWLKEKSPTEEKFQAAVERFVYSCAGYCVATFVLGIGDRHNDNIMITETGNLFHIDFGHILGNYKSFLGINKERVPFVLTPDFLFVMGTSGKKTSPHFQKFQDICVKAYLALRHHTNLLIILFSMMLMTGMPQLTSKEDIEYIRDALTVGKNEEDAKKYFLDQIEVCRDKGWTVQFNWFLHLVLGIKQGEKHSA
Phosphatidylinositol 4-kinase beta, sequence (Q9UBF8 whole entry, the tested form may be a part): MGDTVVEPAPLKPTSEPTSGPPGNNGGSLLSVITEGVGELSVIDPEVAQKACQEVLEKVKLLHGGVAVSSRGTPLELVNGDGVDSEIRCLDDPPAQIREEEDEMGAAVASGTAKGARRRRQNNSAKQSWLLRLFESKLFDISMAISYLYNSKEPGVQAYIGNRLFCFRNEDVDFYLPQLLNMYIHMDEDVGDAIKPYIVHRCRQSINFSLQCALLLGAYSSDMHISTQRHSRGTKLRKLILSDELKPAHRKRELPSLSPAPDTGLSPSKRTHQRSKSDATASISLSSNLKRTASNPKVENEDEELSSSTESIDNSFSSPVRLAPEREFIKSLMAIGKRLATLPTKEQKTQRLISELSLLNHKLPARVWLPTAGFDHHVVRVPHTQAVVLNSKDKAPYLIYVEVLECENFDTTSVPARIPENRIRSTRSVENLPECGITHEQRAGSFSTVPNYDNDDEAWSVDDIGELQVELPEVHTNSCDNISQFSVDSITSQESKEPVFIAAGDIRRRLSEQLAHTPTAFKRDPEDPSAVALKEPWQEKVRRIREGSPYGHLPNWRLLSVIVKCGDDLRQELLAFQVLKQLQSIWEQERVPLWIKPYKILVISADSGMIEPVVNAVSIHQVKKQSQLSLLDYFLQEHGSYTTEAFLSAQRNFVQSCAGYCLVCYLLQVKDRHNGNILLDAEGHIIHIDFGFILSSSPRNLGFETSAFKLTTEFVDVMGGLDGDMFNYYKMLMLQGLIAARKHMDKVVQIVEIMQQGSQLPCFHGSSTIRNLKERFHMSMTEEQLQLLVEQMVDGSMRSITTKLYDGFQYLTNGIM

In the case of `C[C@@H]1COCCN1c1nc(-c2cnc(N)cc2C(F)F)nc(N2[C@H](C)COC[C@@H]2C)n1`, the Activity result in [1] is listed as “Not Active”. Besides, the Kd in [2] is 0.11 µM; in data set [3], 1.35 µM; in [4] it was 0.00067 µM; in [6], over 30 µM; in data set [8], 1.45 µM. The remaining at 1 h, 1 µM at CYP1A2 is 98.5%; on CYP1A1, 45.1%. Moreover, the Ki in data set [5] came to 0.287 µM; in data set [7], 0.0036 µM. For the same molecule, the IC50 came to 0.096 µM in data set [9] and 0.071 µM in data set [10].
`C[C@@H]1COCCN1c1nc(-c2cnc(N)cc2C(F)F)nc(N2CCOCC2(C)C)n1`: the Activity result in [1] is “Not Active”. The Kd in [2] is 0.081 µM; in [3], 0.595 µM; in data set [4], 0.00088 µM; in [6] it was over 30 µM; in [8] it was 1.35 µM. For the same molecule, the remaining at 1 h, 1 µM at CYP1A2 came to 101%; on CYP1A1 it was 1.9%. In addition, the Ki in data set [5] was 0.469 µM; in data set [7], 0.0047 µM. In addition, the IC50 in data set [9] is 0.191 µM; in data set [10], 0.061 µM.
